Results published in ChEMBL document CHEMBL4368901 (J Med Chem, 2019).
The source made the active and inactive calls. The rule behind the calls is not given here.

Columns and labels:
[1] = Inhibition of GDH (unknown origin) using NADP+ and glutamate as substrate preincubated for 0.5 hrs followed by substrate addition and measured after 1 hr by EZMTT reagent-based UV-Vis absorbance assay; set-up: species or system Homo sapiens
[2] = tested on: A549; assay: Antiproliferative activity against human A549 cells after 5 days by EZMTT reagent-based assay; type: functional, cell-based; settings: A549, 120 h
[3] = tested on: A549; assay: Antiproliferative activity against human A549 cells after 5 days by EZMTT reagent-based assay relative to control; type: functional
[4] = tested on: H22; assay: Antiproliferative activity against mouse H22 cells after 5 days by EZMTT reagent-based assay; type: functional, cell-based; settings: H22, 120 h
[5] = tested on: H22; assay: Antiproliferative activity against mouse H22 cells after 5 days by EZMTT reagent-based assay relative to control; type: functional
[6] = tested on: CAKI-1; assay: Antiproliferative activity against human Caki1 cells after 5 days by EZMTT reagent-based assay; type: functional, cell-based; settings: CAKI-1, 120 h
[7] = tested on: CAKI-1; assay: Antiproliferative activity against human Caki1 cells after 5 days by EZMTT reagent-based assay relative to control; type: functional
[8] = tested on: HCT-116; assay: Antiproliferative activity against human HCT116 cells after 5 days by EZMTT reagent-based assay; type: functional, cell-based; settings: HCT-116, 120 h
[9] = tested on: HCT-116; assay: Antiproliferative activity against human HCT116 cells after 5 days by EZMTT reagent-based assay relative to control; type: functional
[10] = Drug uptake in human Caki1 cells after 24 hrs using gold nanoparticles by microspectrometric based Raman spectra assay; type: ADME, cell-based; settings: caki-1, 24 h
Summary of the method: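 Compound was premixed 1:1 with nanogold particles, at up to 2 µM. Glutamine-dependent Caki-1 cells were treated for 3, 9, 16 and 24 h, then SERS spectra were collected. Signal at 1352 cm^-1 served as the compound marker for cellular concentration.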

[11] = Drug uptake in human Caki1 cells up to 2 uM after 24 hrs without gold nanoparticles by microspectrometric analysis based Raman spectra assay; type: ADME, cell-based; settings: caki-1, 24 h
[12] = biological target: T1, Glutaminase kidney isoform, mitochondrial (Homo sapiens, UniProt O94925); assay: Inhibition of human KGA preincubated for 15 to 30 mins followed by substrate addition and measured after 3 to 4 hrs by GDH-EZMTT reagent-based GDH coupled assay
T1 sequence (O94925 whole entry): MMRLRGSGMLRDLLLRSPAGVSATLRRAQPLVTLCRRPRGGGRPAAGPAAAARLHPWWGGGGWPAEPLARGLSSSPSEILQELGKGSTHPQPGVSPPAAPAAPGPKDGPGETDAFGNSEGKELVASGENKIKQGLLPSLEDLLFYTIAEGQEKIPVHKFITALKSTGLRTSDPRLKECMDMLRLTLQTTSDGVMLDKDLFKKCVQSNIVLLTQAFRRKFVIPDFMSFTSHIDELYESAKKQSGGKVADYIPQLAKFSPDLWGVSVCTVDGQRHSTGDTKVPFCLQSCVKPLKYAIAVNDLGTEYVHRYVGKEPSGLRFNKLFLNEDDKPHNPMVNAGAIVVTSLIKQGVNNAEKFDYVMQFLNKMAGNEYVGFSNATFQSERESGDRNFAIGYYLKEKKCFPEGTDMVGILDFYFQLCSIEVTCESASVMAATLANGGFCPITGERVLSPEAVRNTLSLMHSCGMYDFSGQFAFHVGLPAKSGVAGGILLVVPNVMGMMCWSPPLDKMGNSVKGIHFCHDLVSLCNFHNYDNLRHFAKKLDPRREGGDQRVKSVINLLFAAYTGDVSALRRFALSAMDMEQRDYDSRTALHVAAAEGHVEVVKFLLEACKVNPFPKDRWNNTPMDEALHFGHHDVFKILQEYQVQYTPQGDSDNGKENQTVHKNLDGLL

[13] = tested on: H22; assay: Antitumor activity against mouse H22 cells transplanted in ICR mouse assessed as reduction in tumor weight at 10 mg/kg, sc administered once daily for 10 consecutive days relative to control; type: functional; set-up: scale not given: the % may be the effect or the level left
Summary of the method: (§1)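 H22 liver cancer model in young SPF ICR mice, n=10 per group. Compound given subcutaneously once daily at 10 mg/kg, 10 injections; the control group received N.S. End-point tumour size and weight, body weight and survival were recorded. Treated groups were compared with control by unpaired t test.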

[14] = Drug level in tumor of mouse H22 cells transplanted ICR mouse at 10 mg/kg, sc administered once daily for 10 consecutive days by HPLC analysis; type: ADME, organism-based, Neoplasm; settings: in vivo
Summary of the method: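 Compound accumulation was measured in end-point tumours from H22-bearing ICR mice after once-daily subcutaneous 10 mg/kg dosing, 10 injections. Tumour content was analysed by HPLC.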

[15] = Metabolic stability in ICR mouse blood after 2 hrs by HPLC analysis; type: ADME, tissue-based
Summary of the method: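 Compound was incubated in blood for 2 h and its remaining concentration was quantified by HPLC.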

[16] = Metabolic stability in mouse liver microsomes at 50 uM after 4 hrs in presence of NADPH by HPLC analysis; type: ADME, Microsome; settings: read-out: Stability
Summary of the method: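 Compound was incubated with mouse liver microsomes for 4 h, with coumarin as the control. The remaining level was quantified by HPLC using UV absorbance at 254 nm.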

[17] = Retention time of compound in mouse liver microsomes at 50 uM by LC-MS/MS analysis; type: ADME, Microsome
[18] = tested on: H22; assay: Antitumor activity against mouse H22 cells transplanted in ICR mouse assessed as induction of fibrous hyperplasia at tumor region at 10 mg/kg, sc administered once daily for 10 consecutive days by hematoxylin and eosin staining-based assay; type: functional, organism-based
[19] = tested on: H22; assay: Antitumor activity against mouse H22 cells transplanted in ICR mouse assessed as induction of inflammatory cell infiltration at tumor region at 10 mg/kg, sc administered once daily for 10 consecutive days by hematoxylin and eosin staining-based assay; type: functional, organism-based
[20] = tested on: H22; assay: Antitumor activity against mouse H22 cells transplanted in ICR mouse assessed as induction of foam-like histiocytic reaction at tumor region at 10 mg/kg, sc administered once daily for 10 consecutive days by hematoxylin and eosin staining-based assay; type: functional, organism-based
[21] = tested on: H22; assay: Antitumor activity against mouse H22 cells transplanted in ICR mouse assessed as induction of scattered deformed nuclei at tumor region at 10 mg/kg, sc administered once daily for 10 consecutive days by hematoxylin and eosin staining-based assay; type: functional, organism-based
[22] = tested on: H22; assay: Antitumor activity against mouse H22 cells transplanted in ICR mouse assessed as induction of tumor deterioration at 10 mg/kg, sc administered once daily for 10 consecutive days by hematoxylin and eosin staining-based assay; type: functional, organism-based
[23] = tested on: A549; assay: Induction of ROS generation in human A549 cells at 10 uM after 12 hrs by DCFH-DA staining-based fluorescence microscopic analysis; type: functional, cell-based
Summary of the method: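 A549 cells were seeded at 10000 per well and exposed to compound at 0, 3 or 10 µM for 12 h. ROSUP at 100 µg/ml served as the positive control, alongside untreated cells. ROS was then assessed.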

[24] = tested on: HCT-116; assay: Antitumor activity against human HCT116 cells xenografted in nude mouse assessed reduction in tumor size at 10 mg/kg, sc administered for 14 consecutive days; type: functional, organism-based
Summary of the method: (§2)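 HCT116 xenografts in young SPF nude mice, n=6 per group. Compound given at 10 mg/kg subcutaneously, […]; the control group received N.S. End-point tumour weight, tumour growth and body weight were recorded. End-point tumours were H&E stained to assess tissue damage. Weights were compared by unpaired t test.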

[25] = tested on: HCT-116; assay: Antitumor activity against human HCT116 cells xenografted in nude mouse assessed reduction in tumor weight at 10 mg/kg, sc administered for 14 consecutive days; type: functional, organism-based; summary of the method: as §2
[26] = tested on: HCT-116; assay: Antitumor activity against human HCT116 cells xenografted in nude mouse assessed induction of tumor necrosis at 10 mg/kg, […] by hematoxylin and eosin staining-based assay; type: functional, organism-based
[27] = tested on: H22; assay: Antitumor activity against mouse H22 cells transplanted in ICR mouse assessed as reduction in tumor size at 10 mg/kg, sc administered once daily for 10 consecutive days relative to control; type: functional, organism-based; summary of the method: as §1
[28] = Drug metabolism mouse liver microsomes assessed as metabolite formation due to loss of terminal pyridine and oxygen at 50 uM by LC-MS/MS analysis; type: ADME, Microsome
[29] = Solubility of compound; type: physicochemical
[30] = tested on: HCT-116; assay: Antitumor activity against human HCT116 cells xenografted in nude mouse assessed reduction in tumor weight at 10 mg/kg, […] relative to control; type: functional; set-up: scale not given: the % may be the effect or the level left
[31] = tested on: H22; assay: Antitumor activity against mouse H22 cells transplanted in ICR mouse assessed as increase in mouse survival at 10 mg/kg, sc administered once daily for 10 consecutive days relative to control; type: functional, organism-based

Structure (SMILES): Cn1cc(CC(=O)Nc2nnc(CCSCCc3nnc(NC(=O)Cc4cn(C)c5ccccc45)[se]3)[se]2)c2ccccc21
- IC50 [1]: > 13000 nM
- IC50 [2]: 110 nM
- Imax [3]: 81%
- IC50 [4]: 1380 nM
- Imax [5]: 71%
- IC50 [6]: 400 nM
- Imax [7]: 87%
- IC50 [8]: 320 nM
- Imax [9]: 94%
- Drug uptake [10]: Dose-dependent effect
- Drug uptake [11]: Not Active

Structure (SMILES): COc1ccc2c(c1)c(CC(=O)Nc1nnc(CCCCc3ccc(NC(=O)Cc4cccc(OC(F)(F)F)c4)nn3)[se]1)cn2C
- IC50 [1]: > 13000 nM
- IC50 [12]: 10 nM
- IC50 [2]: 10 nM
- Imax [3]: 90%
- IC50 [4]: 4050 nM
- Imax [5]: 70%
- IC50 [6]: 20 nM
- Imax [7]: 90%
- IC50 [8]: 20 nM
- Imax [9]: 92%
- Activity [13]: 40%
- Drug uptake [14]: Active
- Stability [15]: Stable
- remaining at 4 h, 50 µM [16]: 30%
- Retention_time [17]: 10.7 min
- Activity [18]: Active
- Activity [19]: Active
- Activity [20]: Active
- Activity [21]: Active
- Activity [22]: Active

Structure (SMILES): O=C(Cc1cccc(OC(F)(F)F)c1)Nc1ccc(CCCCc2nnc(NC(=O)Cc3ccccn3)s2)nn1
- IC50 [1]: > 13000 nM
- Imax [3]: 82%
- IC50 [4]: > 10000 nM
- Imax [5]: 44%
- Imax [7]: 88%
- IC50 [8]: 28 nM
- Imax [9]: 90%
- Activity [23]: Active
- Activity [24]: Active
- Activity [25]: Active
- Activity [26]: Active
- Activity [13]: Active
- Stability [15]: Stable
- remaining at 4 h, 50 µM [16]: 46%
- Retention_time [17]: 7.97 min
- Activity [27]: Active
- Drug metabolism [28]: Metabolite_Detected

Structure (SMILES): O=C(Cc1ccccc1)Nc1nnc(CCCCc2nnc(NC(=O)Cc3ccccc3)s2)s1
- solubility [29]: Insoluble
- IC50 [1]: > 13000 nM
- IC50 [2]: > 13000 nM
- Imax [3]: 0%

Structure (SMILES): Cn1cc(CC(=O)Nc2nnc(CCSCCc3nnc(NC(=O)Cc4cn(C)c5ccccc45)s3)s2)c2ccccc21
- IC50 [1]: > 13000 nM
- IC50 [2]: 2900 nM
- Imax [3]: 80%
- IC50 [4]: > 10000 nM
- Imax [5]: 42%
- IC50 [6]: 3920 nM
- Imax [7]: 85%
- IC50 [8]: 2200 nM
- Imax [9]: 93%
- Drug uptake [10]: Dose-dependent effect
- Drug uptake [11]: Not Active

Structure (SMILES): Cn1cc(CC(=O)Nc2nnc(CCSCCc3nnc(N)[se]3)[se]2)c2ccccc21
- IC50 [1]: > 13000 nM
- IC50 [12]: 1100 nM
- IC50 [2]: > 13000 nM
- Drug uptake [10]: Dose-dependent effect
- Drug uptake [11]: Not Active

Structure (SMILES): O=C(Cc1cccc(OC(F)(F)F)c1)Nc1ccc(CCCCc2nnc(NC(=O)Cc3ccccn3)[se]2)nn1
- IC50 [1]: > 13000 nM
- IC50 [2]: 17 nM
- Imax [3]: 82%
- IC50 [4]: 6780 nM
- Imax [5]: 75%
- IC50 [6]: 19 nM
- Imax [7]: 89%
- IC50 [8]: 9 nM
- Imax [9]: 90%
- Activity [23]: Active
- Activity [30]: 40%
- Activity [26]: Active
- Activity [31]: Active
- Drug uptake [14]: Active
- Stability [15]: Stable
- remaining at 4 h, 50 µM [16]: 50%
- Retention_time [17]: 8.2 min
- Activity [27]: Active
